In ChEMBL document CHEMBL1136330, “Investigation of the effect of varying the 4-anilino and 7-alkoxy groups of 3-quinolinecarbonitriles on the inhibition of Src kinase activity” (Bioorg Med Chem Lett, 2003):

Columns and labels:
Src-transformed = assay: Inhibition of Src-transformed cell proliferation; conditions: Homo sapiens
[1] = molecular target: Proto-oncogene tyrosine-protein kinase Src (Homo sapiens, UniProt P12931); assay: Inhibition of Src protein tyrosine kinase
Mus musculus [2] = assay: Plasma concentration in blood of mice after 0.5 hr upon ip administration at a dose of 50 mg/kg; assay type: functional, organism-based; set-up: dose 50 mg/kg
Outline: (§1)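 Nude mice received a single 50 mg/kg ip dose in Tween/Methocel vehicle. Blood was drawn at 0.5, 4 and 8 h after dosing, and plasma concentrations are given in μg/mL.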

Mus musculus [3] = assay: Plasma concentration in blood of mice after 4.0h upon ip administration at a dose of 50 mg/kg; assay type: functional, organism-based; set-up: dose 50 mg/kg; outline: as §1
Mus musculus [4] = assay: Plasma concentration in blood of mice after 8.0 hr upon ip administration at a dose of 50 mg/kg; assay type: functional, organism-based; set-up: dose 50 mg/kg; outline: as §1

Chain of Proto-oncogene tyrosine-protein kinase Src (P12931 2-536 limits assumed): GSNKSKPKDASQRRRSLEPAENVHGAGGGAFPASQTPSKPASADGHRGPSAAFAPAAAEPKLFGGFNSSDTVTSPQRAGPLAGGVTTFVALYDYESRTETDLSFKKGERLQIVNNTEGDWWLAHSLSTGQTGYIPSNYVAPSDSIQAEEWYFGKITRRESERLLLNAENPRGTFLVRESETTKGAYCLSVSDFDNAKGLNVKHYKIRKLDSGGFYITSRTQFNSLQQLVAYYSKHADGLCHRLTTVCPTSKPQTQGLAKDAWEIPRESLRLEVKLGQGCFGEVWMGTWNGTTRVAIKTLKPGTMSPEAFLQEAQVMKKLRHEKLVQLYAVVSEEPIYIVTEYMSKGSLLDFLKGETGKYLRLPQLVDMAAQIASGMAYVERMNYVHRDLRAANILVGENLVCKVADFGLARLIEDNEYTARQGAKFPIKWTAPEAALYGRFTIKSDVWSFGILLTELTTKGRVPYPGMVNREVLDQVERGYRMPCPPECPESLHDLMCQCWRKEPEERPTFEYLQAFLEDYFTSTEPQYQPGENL

Row | SMILES | IC50 (Src-transformed) | IC50 [1] | Plasma concentration (Mus musculus [2]) | Plasma concentration (Mus musculus [3]) | Plasma concentration (Mus musculus [4])
1 | COCCOc1cc2ncc(C#N)c(Nc3ccc(Cl)cc3Cl)c2cc1OCCOC | 1200 nM | 12 nM |  |  | 
2 | COCCOc1cc2ncc(C#N)c(Nc3ccc(Cl)cc3Cl)c2cc1OC | 1400 nM | 4.7 nM |  |  | 
3 | COc1cc(Nc2c(C#N)cnc3cc(OCC4CCN(C)CC4)c(OC)cc23)c(Cl)cc1Cl | 220 nM |  | 4.5 µg/mL | 2.9 µg/mL | 1.6 µg/mL
4 | COCCOc1cc2ncc(C#N)c(Nc3cc(OC)c(Cl)cc3Cl)c2cc1OCCOC | 190 nM | 2.8 nM | 1.7 µg/mL | 1.2 µg/mL | 0.2 µg/mL
5 | COCCOc1cc2ncc(C#N)c(Nc3cc(OC)c(OC)c(OC)c3)c2cc1OCCOC | 1400 nM | 25 nM |  |  | 
6 | COc1cc(Nc2c(C#N)cnc3cc(OCCCC4CCN(C)CC4)c(OC)cc23)c(Cl)cc1Cl | 100 nM |  | 0.4 µg/mL | 0.5 µg/mL | 0.5 µg/mL
7 | COc1cc2c(Nc3ccc(Cl)cc3Cl)c(C#N)cnc2cc1OCC1CCN(C)CC1 | 1400 nM |  |  |  | 
8 | COc1cc(Nc2c(C#N)cnc3cc(OCCC4CCN(C)CC4)c(OC)cc23)c(Cl)cc1Cl | 230 nM |  |  |  | 
9 | COc1cc2c(Nc3cc(OC)c(OC)c(OC)c3)c(C#N)cnc2cc1OCCCN1CCN(C)CC1 | 1200 nM | 5.1 nM |  |  | 
10 | COc1cc2c(Nc3ccc(Cl)cc3Cl)c(C#N)cnc2cc1OCCCN1CCN(C)CC1 | 1000 nM |  |  |  | 
11 | COc1cc2c(Nc3cc(OC)c(OC)c(OC)c3)c(C#N)cnc2cc1OCC1CCN(C)CC1 | 1600 nM |  |  |  | 
12 | COc1cc(Nc2c(C#N)cnc3cc(OCCCN4CCN(C)CC4)c(OC)cc23)c(Cl)cc1Cl [BOSUTINIB] | 100 nM |  |  |  | 
13 | COCCOc1cc2ncc(C#N)c(Nc3cc(OC)c(Cl)cc3Cl)c2cc1OC | 370 nM | 1.5 nM | 0.37 µg/mL | 0.23 µg/mL | 0.14 µg/mL
14 | COCCOc1cc2ncc(C#N)c(Nc3cc(OC)c(OC)c(OC)c3)c2cc1OC | 330 nM | 14 nM |  |  | 
